Series [1] addresses T1, rat mEH (Rattus norvegicus, UniProt P07687).
T1 sequence (P07687 1-455): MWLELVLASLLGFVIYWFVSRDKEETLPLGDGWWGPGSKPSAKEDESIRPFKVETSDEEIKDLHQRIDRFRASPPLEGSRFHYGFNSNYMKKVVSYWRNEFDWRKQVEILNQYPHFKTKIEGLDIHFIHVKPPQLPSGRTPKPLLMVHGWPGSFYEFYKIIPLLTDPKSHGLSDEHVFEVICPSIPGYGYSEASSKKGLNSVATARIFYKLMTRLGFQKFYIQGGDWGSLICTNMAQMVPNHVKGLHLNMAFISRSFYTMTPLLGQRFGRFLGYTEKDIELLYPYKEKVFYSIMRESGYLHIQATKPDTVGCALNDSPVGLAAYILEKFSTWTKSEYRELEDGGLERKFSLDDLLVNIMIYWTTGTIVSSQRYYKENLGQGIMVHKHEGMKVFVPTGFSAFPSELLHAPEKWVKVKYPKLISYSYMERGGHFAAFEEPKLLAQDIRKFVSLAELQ
Put plainly: Inhibition potency assay with [3H]-cSO radiochemical substrate, rat mEH. It counts as biochemical. The method in brief: (§1)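 Radiochemical format with [3H]-cis-stilbene oxide at 50 μM final. Partially purified recombinant enzyme: rat 1.0, human 3.2 μg/mL. Reaction in 100 mM Tris/HCl pH 9.0 with 0.1 mg/mL BSA, 5 min at 30°C, quenched with isooctane to extract remaining epoxide. Radioactive diol in the aqueous phase counted by liquid scintillation; run in triplicate.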

Series [2] has as its target T2, human mEH (Homo sapiens, UniProt P07099).
T2 sequence (P07099 1-455): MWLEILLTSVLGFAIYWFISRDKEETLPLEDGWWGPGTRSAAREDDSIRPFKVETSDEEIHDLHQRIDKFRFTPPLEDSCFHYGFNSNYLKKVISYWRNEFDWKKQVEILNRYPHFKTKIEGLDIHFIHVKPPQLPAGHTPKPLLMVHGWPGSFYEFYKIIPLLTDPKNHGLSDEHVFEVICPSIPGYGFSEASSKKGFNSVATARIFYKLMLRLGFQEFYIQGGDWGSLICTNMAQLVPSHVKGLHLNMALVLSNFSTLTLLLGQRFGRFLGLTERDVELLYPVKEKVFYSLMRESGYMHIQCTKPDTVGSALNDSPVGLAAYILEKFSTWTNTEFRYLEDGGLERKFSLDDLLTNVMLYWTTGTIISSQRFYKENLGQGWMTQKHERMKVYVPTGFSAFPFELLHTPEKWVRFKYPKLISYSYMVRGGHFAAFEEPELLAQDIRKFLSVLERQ
Put plainly: Inhibition potency assay with [3H]-cSO radiochemical substrate, human mEH. It counts as biochemical. In short, it runs like this:
as §1

For series [3], the target named is T1, rat mEH. In words: Inhibition potency assay with fluorescent substrate 11, rat mEH. It is filed as biochemical. In short, it runs like this: (§2)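 Kinetic fluorescent format: baculovirus-expressed, partially purified enzyme in 100 mM Tris/HCl pH 8.5 with 0.1 mg/mL BSA (final human 1.6, rat 0.5 μg/mL), preincubated 5 min at 30°C with inhibitor (0–200 μM final, from DMSO). Substrate at 25 μM final (rat also tested at 2.5 μM). Naphthaldehyde followed 10 min at 30°C. IC50 regressed from ≥6 points in the linear region; three runs, each in triplicate.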

Series [4] addresses T2, human mEH. Put plainly: Inhibition potency assay with fluorescent substrate 11, human mEH. It is filed as biochemical. In short, it runs like this: as §2
Series [5] deals with T2, human mEH. In words: Kinetic constants determination, human mEH. It counts as biochemical. The following applies: lower than for cSO.
The target in series [6] is T1, rat mEH. In words: High throughput screening end-point assay with 11, rat mEH. The following applies: average, n = 4 for each enzyme, 30 min end-point. It is filed as biochemical. The method in brief:
(§3)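 End-point screen of a pesticide library at 10 μM final. Recombinant partially purified enzyme (human 1.6, rat 0.5 μg/mL final) in 100 mM Tris/HCl pH 8.5 with 0.1 mg/mL BSA, preincubated with compounds 5 min at 30°C. Substrate added to 25 μM, then 30 min at room temperature in the dark before fluorescence reading (ex 330/em 465 nm). Buffer-only background and full-activity control wells; duplicate averages.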

The nature of series [7]: Substrate solubility. It counts as physicochemical. The following applies: assay buffer, pH 9.
The target of series [8] is T2, human mEH. Put plainly: High throughput screening end-point assay with 11, human mEH. It is filed as biochemical. The following applies: average, n = 4 for each enzyme, 30 min end-point. The method in brief: as §3
Series [9] deals with T1, rat mEH. In words: Kinetic constants determination, rat mEH. The following applies: greater. It is filed as biochemical.
The target in series [10] is T2, human mEH. Put plainly: Specific activity of human mEH for absorbent/fluorescent substrates. The following applies: [S] 50 μM, pH 9.0, 37°C, fluorescent substrates. It is filed as biochemical. In short, it runs like this:
(§4)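 Partially purified recombinant enzyme (0.5–80 μg/mL final) in 100 mM Tris/HCl pH 9.0 with 0.1 mg/mL BSA, preincubated 5 min at 37°C. Substrate added at 50 μM final from 5 mM DMSO stock; buffer-only wells gave background. Read kinetically for 5 min: 4-nitrophenol at 450 nm, or fluorescence (coumarin ex 355/em 450; naphthaldehyde ex 330/em 465). Signals converted via standard curves (0.005–0.5 μM); 8 replicates.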

Series [11] in a line: Background. It counts as physicochemical. The method in brief: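 Enzyme-free control wells held Tris/HCl (100 mM, pH 9.0, 0.1 mg/mL BSA), preincubated 5 min at 37°C. Substrate was added from a 5 mM DMSO stock working solution to 50 μM final, and product was read kinetically for 5 min. Read-out was 4-nitrophenol absorbance at […] fluorescence (ex 355/em 450 or ex 330/em 465 nm). Signals were converted to molar amounts via 0.005–0.5 μM standard curves; 8 replicates.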

The target in series [12] is T1, rat mEH. Put plainly: Specific activity of rat mEH for absorbent/fluorescent substrates. The following applies: [S] 50 μM, pH 9.0, 37°C, fluorescent substrates. It counts as biochemical. In short, it runs like this:
as §4

Series [13] deals with T2, human mEH. Put plainly: Assay conditions optimization with substrate 11, human mEH. It is filed as biochemical. In short, it runs like this: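 Recombinant human mEH from baculovirus, partially purified. Enzyme titrated at 0–10 μg/mL final against 25 μM fluorogenic glycidyl carbonate substrate, in 0.1 M Tris/HCl pH 9.0 with 0.1 mg/mL BSA at 37°C, followed over 30 min. Then 1.6 μg/mL enzyme with substrate compared across six buffers (three pH values) at 30 and 37°C over 10 min, against enzyme-free background. 6-Methoxy-2-naphthaldehyde read at ex 330/em 465 nm.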

The mark [14] stands for this setting: IC50, Rat mEH, 11 as substrate, [11] 25 μM, enzyme 0.5 μg/mL, pH 8.5, 30°C.
Where [15] appears, read: HmEH 1.6 μg/mL, 25 μM 11, Tris/HCl pH 9.0, 37°C.

The structures appear in SMILES notation. Values after ≈ are worked out from the molar mass of the structure shown. Where only a bound is given, the exact number is not on record here.

This is an account of results in paper PMC3090455 (Analytical biochemistry, 2011).

Broadly, the IC50 is the midpoint of a concentration-inhibition curve. What is called solubility is how much of the substance goes into solution per volume. A lower solubility goes with a poorly soluble substance.

As to `CCCCCCCCCSC(C)C(N)=O` (centres unmarked) [A, 2-nonylsulfanyl-propionamide], the IC50 in [1] is 400 ± 100 nM; in series [2], 500 ± 100 nM; in series [3] (setting [14]), 4200 ± 700 nM; in [3] (IC50, rat mEH, 11 as substrate near its KM, [11] = 2.5 μM), 500 nM.

With `CCCCCCCC/C=C/CCCCCCCC(N)=O` [B, elaidamide], the IC50 was 500 ± 100 nM in series [1] (read-out: IC50, Rat mEH, cSO as substrate, [cSO] 50 μM, enzyme 1.0 μg/mL); 140000 ± 13000 nM in series [4] (read-out: IC50, Human mEH, 11 as substrate, [11] 25 μM, enzyme 1.6 μg/mL, pH 8.5, 30°C); 1000 ± 100 nM in series [2] (read-out: IC50, Human mEH, cSO as substrate, [cSO] 50 μM, enzyme 3.2 μg/mL); 63000 ± 5000 nM in series [3] (read-out: IC50, Rat mEH, 11 as substrate, [11] 25 μM, enzyme 0.5 μg/mL, pH 8.5, 30°C).

On to `CCCCCCC(O)CCCCCCCCCCC(N)=O` (centres unmarked) [C, 12-hydroxy-octadecanamide], for which the IC50 in [1] is 1100 ± 100 nM; in series [4], > 200000 nM; in series [2] it was 2600 ± 300 nM; in [3] (setting [14]), 123000 ± 13000 nM.

On to `COc1ccc2cc(C(C#N)OC(=O)OCC3CO3)ccc2c1` (centres unmarked) [compound 11, Cyano(6-methoxynaphthalen-2-yl)methyl (oxiran-2-ylmethyl) Carbonate], for which, in series [5], the “KM relative to cSO, human mEH” value is ~40 fold. In series [6], the “S/N of HTS assay” value is > 30 and the “Z' of HTS assay” value is 0.69 ± 0.03. The solubility in series [7] was ~50 µM (≈ 15.7 µg/mL). Moreover, in series [8], the “S/N of HTS assay” value is reported as > 30 and the “Z' of HTS assay” value is listed as 0.69 ± 0.03. The “VM/KM relative to cSO and 9, rat mEH” value in series [9] stood at 10 fold. Moreover, in series [10], the “Human mEH S/B” value is 4, the “Human mEH Spec. act.” value was 25 ± 2 nmol/min/mg and the “Human mEH Z'” value is 0.66. Also, the “reduction of background hydrolysis on reducing pH” value in series [11] (Tris/HCl, pH reduced from 9.0 to 8.5, 25 μM 11) was “≈ 30%”. Further, in series [11] ([S] 50 μM, Tris/HCl 100 mM pH 9.0, 0.1 mg/mL BSA, 37°C, fluorescent substrates), the background hydrolysis was 0.018 ± 0.003 nmol/min. Moreover, the “reduction of background hydrolysis on reducing temperature” value in series [11] (incubation temperature from 37 to 30 °C, 25 μM 11) is listed as “at least 50%”. In [12], the “Rat mEH S/B” value is given as 5, the “Rat mEH S/N” value was determined as 48, the “Rat mEH Spec. act.” value came out at 68 ± 4 nmol/min/mg and the “Rat mEH Z'” value was found to be 0.73. In series [13] (setting [15]), the “signal to background ratio (S/B)” value is listed as “≈ 3” and the “signal to noise ratio (S/N)” value was “≈ 40”. Besides, the “decrease of catalytic activity of human mEH on reducing temperature” value in [13] (incubation temperature from 37 to 30 °C, all buffers tested, 25 μM 11) was “≈ 30%”.
